Laboratory results as given in the M2OR odorant receptor database.

Assays:
Settings in all cases: stereoisomer not certain
O5AN1 L289F = system: O5AN1 L289F
In short: (§1)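 Transient luciferase assays in mammalian cell lines were common, though methods varied by source. The values come from published papers and their supplementary material, with extra details from the original authors when needed. Responsive refers to a measured signal the original authors judged statistically different from baseline, and non-responsive (inactive) to the remainder.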

O5AP2 A105T = system: O5AP2 A105T
Chain of O5AP2 A105T (as listed by the source, stated change not applied): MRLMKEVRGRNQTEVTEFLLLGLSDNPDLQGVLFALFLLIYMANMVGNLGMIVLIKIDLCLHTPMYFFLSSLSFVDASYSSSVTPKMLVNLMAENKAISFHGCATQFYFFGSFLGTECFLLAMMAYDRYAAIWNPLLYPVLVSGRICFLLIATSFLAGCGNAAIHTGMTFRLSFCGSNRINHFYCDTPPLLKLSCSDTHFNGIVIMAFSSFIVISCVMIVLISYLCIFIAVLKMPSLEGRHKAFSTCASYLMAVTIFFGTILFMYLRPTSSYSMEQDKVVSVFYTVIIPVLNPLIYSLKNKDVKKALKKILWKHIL
In short: as §1

O5AU1 = system: O5AU1
Chain of O5AU1 (as listed by the source): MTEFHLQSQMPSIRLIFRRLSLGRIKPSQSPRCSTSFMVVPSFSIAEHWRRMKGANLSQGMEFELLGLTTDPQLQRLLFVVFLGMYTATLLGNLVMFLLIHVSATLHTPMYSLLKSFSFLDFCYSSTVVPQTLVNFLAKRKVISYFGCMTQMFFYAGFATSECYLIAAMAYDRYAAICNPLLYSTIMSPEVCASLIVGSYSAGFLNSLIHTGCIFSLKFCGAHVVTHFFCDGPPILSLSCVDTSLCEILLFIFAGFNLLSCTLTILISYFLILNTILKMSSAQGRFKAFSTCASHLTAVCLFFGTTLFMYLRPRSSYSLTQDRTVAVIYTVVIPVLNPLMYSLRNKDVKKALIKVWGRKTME
In short: as §1

O5H14 = system: O5H14
Chain of O5H14 (as listed by the source): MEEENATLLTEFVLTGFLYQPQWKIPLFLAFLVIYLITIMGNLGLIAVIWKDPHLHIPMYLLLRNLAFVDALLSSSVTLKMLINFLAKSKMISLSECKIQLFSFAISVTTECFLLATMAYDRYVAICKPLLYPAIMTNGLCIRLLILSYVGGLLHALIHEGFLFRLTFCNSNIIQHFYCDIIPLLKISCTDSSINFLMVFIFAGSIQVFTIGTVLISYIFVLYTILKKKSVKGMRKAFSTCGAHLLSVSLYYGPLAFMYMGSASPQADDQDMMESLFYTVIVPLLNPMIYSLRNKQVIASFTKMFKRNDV
In short: as §1

O5H15 V108I S148T T167S = system: O5H15 V108I S148T T167S
In short: as §1

O6C65 T222A = system: O6C65 T222A
Chain of O6C65 T222A (as listed by the source, stated change not applied): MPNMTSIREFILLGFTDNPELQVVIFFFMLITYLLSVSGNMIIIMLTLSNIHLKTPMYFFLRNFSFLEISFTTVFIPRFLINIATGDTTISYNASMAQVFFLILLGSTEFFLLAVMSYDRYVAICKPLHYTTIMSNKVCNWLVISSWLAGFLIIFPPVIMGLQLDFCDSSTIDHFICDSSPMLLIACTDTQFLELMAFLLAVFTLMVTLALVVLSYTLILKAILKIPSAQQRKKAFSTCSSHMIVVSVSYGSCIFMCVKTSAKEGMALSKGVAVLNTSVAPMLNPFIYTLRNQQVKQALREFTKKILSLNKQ
In short: as §1

O6C70 L181P = system: O6C70 L181P
Chain of O6C70 L181P (as listed by the source, stated change not applied): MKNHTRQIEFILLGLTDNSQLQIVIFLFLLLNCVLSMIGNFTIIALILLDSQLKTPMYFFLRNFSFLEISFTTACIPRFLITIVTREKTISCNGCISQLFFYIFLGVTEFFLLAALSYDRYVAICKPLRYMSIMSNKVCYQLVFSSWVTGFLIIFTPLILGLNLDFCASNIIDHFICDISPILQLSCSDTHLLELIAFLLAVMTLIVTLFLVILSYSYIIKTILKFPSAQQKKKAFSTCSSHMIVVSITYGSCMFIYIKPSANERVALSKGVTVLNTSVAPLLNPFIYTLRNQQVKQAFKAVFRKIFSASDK
In short: as §1

O7E24 S193F P242S = system: O7E24 S193F P242S
In short: as §1

O7E24 = system: O7E24
Chain of O7E24 (as listed by the source): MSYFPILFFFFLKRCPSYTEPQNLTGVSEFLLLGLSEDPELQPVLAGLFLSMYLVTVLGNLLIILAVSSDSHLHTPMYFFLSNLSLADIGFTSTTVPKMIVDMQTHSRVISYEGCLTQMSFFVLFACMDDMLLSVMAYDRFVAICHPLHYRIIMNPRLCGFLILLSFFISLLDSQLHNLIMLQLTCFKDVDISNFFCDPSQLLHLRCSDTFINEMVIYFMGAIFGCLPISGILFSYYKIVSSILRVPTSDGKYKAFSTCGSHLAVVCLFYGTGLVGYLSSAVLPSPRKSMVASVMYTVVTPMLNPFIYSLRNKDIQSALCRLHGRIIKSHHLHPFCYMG
In short: as §1

Measured: odorant receptor agonist call;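 note: active if original authors judged signal statistically different from baseline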

Chain of O5AN1 L289F (as listed by the source, stated change not applied): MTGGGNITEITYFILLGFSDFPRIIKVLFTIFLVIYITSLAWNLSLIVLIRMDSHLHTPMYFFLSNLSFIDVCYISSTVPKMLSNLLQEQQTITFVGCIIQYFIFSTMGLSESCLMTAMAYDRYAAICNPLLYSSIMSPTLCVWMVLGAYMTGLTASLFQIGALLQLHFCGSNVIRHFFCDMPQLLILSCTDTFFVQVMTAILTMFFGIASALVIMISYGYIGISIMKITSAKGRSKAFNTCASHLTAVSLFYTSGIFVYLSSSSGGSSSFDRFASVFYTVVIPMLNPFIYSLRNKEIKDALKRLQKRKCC

C=CCOC(=O)Cc1ccccc1
inactive: all assays above
